In ChEMBL document CHEMBL1221199, “Structure-guided development of affinity probes for tyrosine kinases using chemical genetics” (Nat Chem Biol, 2007):
Activity calls are given as the source filed them. The rule behind the calls is not given here.

Key:
[1] = biological target: Tyrosine-protein kinase Fyn (Homo sapiens, UniProt P06241, S349C); assay: Inhibition of Fyn S349C mutant in expressed in Escherichia coli C43 by radioactive phosphotransfer assay
[2] = biological target: Tyrosine-protein kinase Fyn (Homo sapiens, UniProt P06241); assay: Inhibition of Fyn expressed in Escherichia coli C43 by radioactive phosphotransfer assay
[3] = biological target: Tyrosine-protein kinase Fyn (Homo sapiens, UniProt P06241, S349C/T342G); assay: Inhibition of Fyn T342G/S349C double mutant expressed in Escherichia coli C43 by radioactive phosphotransfer assay
[4] = biological target: Tyrosine-protein kinase Fyn (Homo sapiens, UniProt P06241, T342G); assay: Inhibition of Fyn T342G mutant expressed in Escherichia coli C43 by radioactive phosphotransfer assay
[5] = Inhibition of c-src T338G/S345C double mutant by radioactive phosphotransfer assay
Method in brief: (§1)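 Kinase-domain c-Src variants (T338G, S345C, T338G/S345C) were made by site-directed mutagenesis and expressed in E. coli BL21(DE3) co-transformed with YopH, GroEL and trigger factor. Protein was quantified by A280 and stored at −80 °C. Radioactive phosphotransfer assays were run in triplicate across a range of inhibitor concentrations.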

[6] = Inhibition of c-src T338G mutant by radioactive phosphotransfer assay; method in brief: as §1
[7] = biological target: Proto-oncogene tyrosine-protein kinase Src (Gallus gallus) (UniProt P00523); assay: Inhibition of c-src in by radioactive phosphotransfer assay
[8] = biological target: T1, Epidermal growth factor receptor (Homo sapiens, UniProt P00533); assay: Inhibition of human recombinant EGFR expressed in baculovirus-infected Sf9 cells by radioactive phosphotransfer assay; assay type: cell-based
[9] = biological target: T1, Epidermal growth factor receptor; assay: Inhibition of […] EGFR3 phosphorylation transfected in mouse NIH/3T3 cells at 0.1 to 2 uM by radioactive phosphotransfer assay; assay type: cell-based; conditions: NIH3T3, in the assay text read “immunoblotting” for “radioactive phosphotransfer assay”
Method in brief: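 Mouse NIH-3T3 fibroblasts lacking detectable endogenous EGFR, retrovirally transduced with analog-sensitive EGFR-as3 and hygromycin-selected, then grown in DMEM/10% FBS. Inhibitor at 0.1, 1.0 or 2.0 µM (1.2% DMSO), with or without EGF 100 ng/ml for 30 min before harvest. Equal lysate protein run on SDS-PAGE; anti-phosphotyrosine (4G10) immunoblot detected by ECL, with EGFR blot alongside.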

[10] = biological target: T1, Epidermal growth factor receptor; assay: Inhibition of EGFR3 transfected in EGF-stimulated mouse NIH/3T3 cells assessed as reduction of receptor-mediated Erk2 phosphorylation at 0.037 to 1 uM by radioactive phosphotransfer assay; assay type: cell-based; conditions: NIH3T3, in the assay text read “immunoblotting” for “radioactive phosphotransfer assay”
Method in brief: (§2)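 Transduced 3T3:EGFR-as3 cells were serum-starved overnight in 0.5% FBS, then given three-fold inhibitor dilutions from 1 µM to 37 nM (1% DMSO) for 1.5 h. […] Protein-normalised lysates were separated by SDS-PAGE, fluorescence-scanned, then immunoblotted for downstream phosphorylation. Run in duplicate.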

[11] = biological target: T1, Epidermal growth factor receptor; assay: Inhibition of EGFR3 transfected in EGF-stimulated mouse NIH/3T3 cells assessed as reduction of receptor-mediated Akt phosphorylation at 0.037 to 1 uM by radioactive phosphotransfer assay; assay type: cell-based; conditions: NIH3T3, in the assay text read “immunoblotting” for “radioactive phosphotransfer assay”; method in brief: as §2
[12] = biological target: T1, Epidermal growth factor receptor; conditions: NIH3T3; at 0.1 to 2 µM
[13] = biological target: T1, Epidermal growth factor receptor; assay: Inhibition of EGFR3 transfected in EGF-stimulated mouse NIH/3T3 cells assessed as reduction of receptor-mediated Erk1 phosphorylation at 0.037 to 1 uM by radioactive phosphotransfer assay; assay type: cell-based; conditions: NIH3T3, in the assay text read “immunoblotting” for “radioactive phosphotransfer assay”; method in brief: as §2

Tyrosine-protein kinase Fyn (Homo sapiens, UniProt P06241, T342G), sequence (P06241 2-537 T342G limits assumed): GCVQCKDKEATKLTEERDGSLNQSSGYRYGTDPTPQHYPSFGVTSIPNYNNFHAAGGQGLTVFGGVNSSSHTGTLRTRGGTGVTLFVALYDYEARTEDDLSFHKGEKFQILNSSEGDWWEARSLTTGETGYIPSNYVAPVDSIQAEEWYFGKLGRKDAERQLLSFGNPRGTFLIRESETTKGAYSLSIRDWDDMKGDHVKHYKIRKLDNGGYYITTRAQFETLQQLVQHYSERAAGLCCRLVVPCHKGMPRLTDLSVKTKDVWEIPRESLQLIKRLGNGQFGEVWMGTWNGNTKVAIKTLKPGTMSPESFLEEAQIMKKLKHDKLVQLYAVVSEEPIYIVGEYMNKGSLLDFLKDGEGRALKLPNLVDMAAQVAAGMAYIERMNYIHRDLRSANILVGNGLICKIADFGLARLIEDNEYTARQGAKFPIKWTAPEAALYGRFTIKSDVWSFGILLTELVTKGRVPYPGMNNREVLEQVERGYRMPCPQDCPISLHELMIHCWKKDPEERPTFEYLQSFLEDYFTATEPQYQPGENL
Tyrosine-protein kinase Fyn (Homo sapiens, UniProt P06241, S349C), sequence (P06241 2-537 S349C limits assumed): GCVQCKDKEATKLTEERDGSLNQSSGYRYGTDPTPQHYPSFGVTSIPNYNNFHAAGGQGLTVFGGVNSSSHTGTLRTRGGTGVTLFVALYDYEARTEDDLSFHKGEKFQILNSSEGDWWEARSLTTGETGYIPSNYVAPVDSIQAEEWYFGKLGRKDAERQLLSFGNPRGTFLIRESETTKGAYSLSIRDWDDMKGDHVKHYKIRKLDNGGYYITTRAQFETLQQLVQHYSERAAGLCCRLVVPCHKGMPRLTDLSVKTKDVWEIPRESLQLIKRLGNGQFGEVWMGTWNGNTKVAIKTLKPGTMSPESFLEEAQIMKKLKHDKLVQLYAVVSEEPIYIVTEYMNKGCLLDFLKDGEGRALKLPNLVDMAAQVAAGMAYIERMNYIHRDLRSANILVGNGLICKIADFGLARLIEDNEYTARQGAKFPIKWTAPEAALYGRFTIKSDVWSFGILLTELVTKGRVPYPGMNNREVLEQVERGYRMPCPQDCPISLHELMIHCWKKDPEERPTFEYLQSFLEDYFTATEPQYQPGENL
T1 sequence (P00533 whole entry): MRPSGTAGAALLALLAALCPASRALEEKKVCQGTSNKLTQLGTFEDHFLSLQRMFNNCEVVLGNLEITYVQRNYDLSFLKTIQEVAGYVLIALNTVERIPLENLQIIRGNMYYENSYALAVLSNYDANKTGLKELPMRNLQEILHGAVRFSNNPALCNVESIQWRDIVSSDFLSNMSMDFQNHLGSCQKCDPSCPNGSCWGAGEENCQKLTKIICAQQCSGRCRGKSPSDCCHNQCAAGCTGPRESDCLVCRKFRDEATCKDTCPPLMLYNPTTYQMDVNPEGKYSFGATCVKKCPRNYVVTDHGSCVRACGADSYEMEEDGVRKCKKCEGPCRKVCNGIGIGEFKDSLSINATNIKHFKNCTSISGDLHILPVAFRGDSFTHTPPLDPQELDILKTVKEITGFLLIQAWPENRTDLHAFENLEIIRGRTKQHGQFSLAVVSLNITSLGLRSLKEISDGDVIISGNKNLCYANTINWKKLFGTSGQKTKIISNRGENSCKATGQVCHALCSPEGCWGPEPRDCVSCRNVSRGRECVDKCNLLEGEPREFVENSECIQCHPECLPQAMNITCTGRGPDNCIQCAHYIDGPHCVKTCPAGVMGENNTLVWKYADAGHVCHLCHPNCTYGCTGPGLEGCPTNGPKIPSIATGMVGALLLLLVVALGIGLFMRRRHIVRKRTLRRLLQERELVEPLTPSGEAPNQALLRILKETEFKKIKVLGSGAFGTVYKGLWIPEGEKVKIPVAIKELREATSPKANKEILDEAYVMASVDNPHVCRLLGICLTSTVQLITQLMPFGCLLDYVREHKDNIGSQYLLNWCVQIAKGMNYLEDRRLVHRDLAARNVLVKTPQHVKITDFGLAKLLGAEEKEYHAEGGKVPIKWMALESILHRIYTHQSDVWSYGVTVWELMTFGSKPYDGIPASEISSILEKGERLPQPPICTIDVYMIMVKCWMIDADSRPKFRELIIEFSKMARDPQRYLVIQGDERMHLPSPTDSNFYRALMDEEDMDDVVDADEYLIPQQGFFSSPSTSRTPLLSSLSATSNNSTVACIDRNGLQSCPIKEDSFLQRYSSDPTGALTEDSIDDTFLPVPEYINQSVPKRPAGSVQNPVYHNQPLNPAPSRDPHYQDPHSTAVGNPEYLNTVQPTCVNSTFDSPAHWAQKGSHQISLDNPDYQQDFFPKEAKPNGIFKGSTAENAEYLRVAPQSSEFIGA
Tyrosine-protein kinase Fyn (Homo sapiens, UniProt P06241, S349C/T342G), sequence (P06241 2-537 T342G/S349C limits assumed): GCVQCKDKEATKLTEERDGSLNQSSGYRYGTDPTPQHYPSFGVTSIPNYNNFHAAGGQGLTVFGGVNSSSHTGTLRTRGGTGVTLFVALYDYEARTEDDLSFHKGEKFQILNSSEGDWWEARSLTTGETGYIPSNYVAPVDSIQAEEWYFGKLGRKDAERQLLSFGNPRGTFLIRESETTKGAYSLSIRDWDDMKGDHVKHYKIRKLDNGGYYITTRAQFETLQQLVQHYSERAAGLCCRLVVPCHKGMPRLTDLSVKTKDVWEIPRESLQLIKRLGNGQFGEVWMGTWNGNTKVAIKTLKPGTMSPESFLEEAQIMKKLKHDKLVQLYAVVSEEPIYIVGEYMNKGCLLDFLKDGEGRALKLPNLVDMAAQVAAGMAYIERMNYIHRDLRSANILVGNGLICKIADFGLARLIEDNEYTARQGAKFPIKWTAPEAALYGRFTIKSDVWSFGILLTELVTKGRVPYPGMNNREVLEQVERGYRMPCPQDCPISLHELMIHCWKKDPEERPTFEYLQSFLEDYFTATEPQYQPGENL
Tyrosine-protein kinase Fyn (Homo sapiens, UniProt P06241), sequence (P06241 whole entry): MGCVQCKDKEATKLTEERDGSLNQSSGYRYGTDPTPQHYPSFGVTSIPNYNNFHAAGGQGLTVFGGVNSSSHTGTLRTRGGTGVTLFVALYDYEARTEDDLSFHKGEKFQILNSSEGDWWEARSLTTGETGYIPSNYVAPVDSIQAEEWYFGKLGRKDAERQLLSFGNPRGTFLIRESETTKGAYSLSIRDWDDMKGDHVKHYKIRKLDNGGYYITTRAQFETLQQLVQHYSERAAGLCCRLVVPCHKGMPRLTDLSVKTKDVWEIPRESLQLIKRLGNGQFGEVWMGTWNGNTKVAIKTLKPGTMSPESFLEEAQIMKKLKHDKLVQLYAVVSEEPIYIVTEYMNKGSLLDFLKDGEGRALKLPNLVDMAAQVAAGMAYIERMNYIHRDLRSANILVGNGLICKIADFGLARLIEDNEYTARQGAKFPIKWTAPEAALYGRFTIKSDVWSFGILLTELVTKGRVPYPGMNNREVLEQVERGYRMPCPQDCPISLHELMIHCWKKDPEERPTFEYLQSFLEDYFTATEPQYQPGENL

IC50 [1] | IC50 [2] | IC50 [3] | IC50 [4] | IC50 [5] | IC50 [6] | IC50 [7] | IC50 [8] | inhibition [9] | inhibition [10] | inhibition [11] | inhibition [12] | inhibition [13] | Structure (SMILES)
5 nM | 3700 nM | 6 nM | 1100 nM | 20 nM | 1570 nM | > 27000 nM | < 1 nM |  |  |  |  |  | C=CC(=O)Nc1ccc2ncnc(Nc3ccccc3)c2c1
760 nM | > 300000 nM | 107 nM | 9700 nM | 13 nM | 374 nM | > 27000 nM |  |  |  |  |  |  | C=CC(=O)Nc1ccc2ncnc(Nc3ccc(-c4ccccc4)cc3)c2c1
34 nM | > 300000 nM | 19 nM | 4650 nM | 37 nM | 1740 nM | > 27000 nM |  |  |  |  |  |  | C=CC(=O)Nc1ccc2ncnc(Nc3ccc(Br)cc3)c2c1
32 nM | 18100 nM | 3 nM | 1800 nM | 13 nM | 1360 nM | > 27000 nM |  |  |  |  |  |  | C=CC(=O)Nc1ccc2ncnc(Nc3ccc4ccccc4c3)c2c1

More lines, now with the values behind:

Structure (SMILES) | IC50 [1] | IC50 [2] | IC50 [3] | IC50 [4] | IC50 [5] | IC50 [6] | IC50 [7] | IC50 [8] | inhibition [9] | inhibition [10] | inhibition [11] | inhibition [12] | inhibition [13]
CCC(=O)Nc1ccc2ncnc(Nc3ccc(C(C)(C)C)cc3)c2c1 | > 300000 nM | > 300000 nM | 540 nM | 1500 nM | 254 nM | 218 nM | > 27000 nM |  |  |  |  |  | 
C=CC(=O)Nc1ccc2ncnc(NCCc3ccccc3)c2c1 | 1400 nM | 40000 nM | 88 nM | 3800 nM | 109 nM | 551 nM | > 27000 nM |  |  |  |  |  | 
C=CC(=O)Nc1ccc2ncnc(NCc3cccc4ccccc34)c2c1 | 1700 nM | 32000 nM | 150 nM | 1500 nM | 24 nM | 123 nM | > 27000 nM |  |  |  |  |  | 
C=CC(=O)Nc1ccc2ncnc(Nc3cccc(Br)c3)c2c1 | 42 nM | > 300000 nM | 1 nM | 420 nM | 1 nM | 173 nM |  |  |  |  |  |  | 
C=CC(=O)Nc1ccc2ncnc(Nc3ccc(C(C)(C)C)cc3)c2c1 | 8400 nM | > 300000 nM | 24 nM | 900 nM | 5 nM | 187 nM | > 27000 nM | 689 nM | Active | Active | Active | inactive | Active
C=CC(=O)Nc1ccc2ncnc(Nc3cccc4ccccc34)c2c1 | 670 nM | 16300 nM | 30 nM | 2100 nM | 27 nM | 1270 nM | 16300 nM |  |  |  |  |  | 
C=CC(=O)Nc1ccc2ncnc(Nc3ccc(C(C)C)cc3)c2c1 | 340 nM | > 300000 nM | 32 nM | 2200 nM | 16 nM | 357 nM | > 27000 nM |  |  |  |  |  | 
